Measured values published in ChEMBL document CHEMBL4513216, “Probing the Open Global Health Chemical Diversity Library for Multistage-Active Starting Points for Next-Generation Antimalarials” (ACS Infect Dis, 2020).

Experiment: Toxicity liver stage against HepG2, at 10uM
Type: cell-based
Parameters: test concentration 10 uM, cell line HepG2-A16-CD81EGFP
Conditions: human, HepG2-A16-CD81EGFP cells; read-out: INHIBITION
Procedure, shortened: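 Uninfected HepG2-A16-CD81EGFP cells, 3 × 10^3 per well, 1536-well, plated on prespotted compound at 10 μM final, parasite-free screening media added to match infected plates; puromycin 10 μM positive, DMSO 0.5% negative; run in parallel with 48 h PbLuc assay at 37 °C, 5% CO2; viability by CellTiter-Glo luminescence, normalized to controls.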

Row | Compound | cytotoxicity at 10 µM
1 | COc1ccc(F)cc1C(=O)C1CCCN(Cc2cnc(C)s2)C1 (stereo not drawn) | 6.26%
2 | O=C(c1ccc2c(c1)OCO2)N1CCN2C(=O)NC[C@H]2C1 | 2.02%
3 | CC(C)COC(=O)N1CC(=O)N(Cc2ccco2)CC(O)C1 (stereo not drawn) | -1.7%
4 | CCN1CC(O)CN(C(=O)c2ccc(SC)cc2)CC1=O (stereo not drawn) | 6.88%
5 | CC(C)C[C@H](NC(=O)Nc1ccc(F)c(Cl)c1)C(=O)O | -43%
6 | N#Cc1nc(COc2ccc3c(c2)OCO3)oc1NC1CC1 | -43%
7 | CCO[C@@H]1CC[C@H]2[C@H]1OCCN2C(=O)c1ccc(C)o1 | -149%
8 | Cc1cc2nc(SCC(=O)N3CCOCC3)n(C(C)C)c(=O)c2[nH]1 | 11%
9 | COc1cccc(C(=O)Oc2cc(=O)n3cccc(C)c3n2)c1 | 6.36%
10 | O=c1[nH]nc2c(N3CCCCCC3)nccn12 | 10.5%
11 | Cn1cc2c(n1)C(CNC(=O)Cc1ccsc1)OCC2 (stereo not drawn) | 0.175%
12 | O=C(NCCCN1CCOCC1)c1ccn(COc2ccc(Br)cc2)n1 | 5.39%
13 | Cc1cc(N2CCC(Cc3ccccc3)CC2)ncn1 | 3.51%
14 | Cc1cc(C(F)(F)F)nn1C(C)C(=O)Nc1ccc(Cl)cn1 (stereo not drawn) | 11.6%
15 | CC(C)(C)NC(=O)CCn1ncc2c(Cl)cccc21 | 7.25%
16 | CN1CCCCC[C@@H]2[C@@H]1[C@H](c1ccccc1)CN2C(=O)c1cccnc1 | -24.4%
17 | CN1CCCC[C@@H]2[C@H]1[C@@H](c1ccccc1)CCN2C(=O)c1cccnc1 | -21.2%
18 | Cc1cc(C)nc(Nc2cccc(C3CCCN(CC4CC4)C3)n2)n1 (stereo not drawn) | -11.3%
19 | COCC(=O)N1CCc2nc(-c3cnccn3)nc(O)c2C1 | 27.7%
20 | CS(=O)(=O)N1CCC(C(=O)NC(Cc2ccsc2)c2cccnc2)CC1 (stereo not drawn) | -12.5%
21 | O=C(N[C@@H]1CN(Cc2cccc(F)c2)C[C@H]1O)c1cscn1 | -4.66%
22 | CC(=O)N1CC(Cc2nccc3ccn(C)c23)C1 | 0.668%

Row | Compound | cytotoxicity at 10 µM
23 | COc1ccccc1C(=O)N1CC(Cc2nccc3ccn(C)c23)C1 | -0.619%
24 | O=C(NC1CC1)C1CCc2nnc(-c3cccnc3)n21 (stereo not drawn) | 8.96%
25 | Cn1nc(C2CCNC2)c2c(C(=O)NCC(F)(F)F)cc(C3CC3)nc21 (stereo not drawn) | 8.41%
26 | COc1ccc(NC(=O)Cc2c(C)nn(C)c2C)cc1F | 10.1%
27 | COC(=O)CCNC(=O)c1c[nH]cc1-c1ccccc1OC | 6.17%
28 | Cc1csc(C2(NC(=O)NCCN3CCOCC3)CCC2)n1 | -0.746%
29 | CCCNC(=O)CN1CCCC1c1nc(Cc2ccc(F)cc2)no1 (stereo not drawn) | 4.8%
30 | CCN(CC)CC1CCN(Cc2ncc(C(C)(C)C)o2)CC1 | -7.22%
31 | CC(C)(C)NC(=O)c1cccc(CN2CCS(=O)(=O)CC2)c1 | 4.5%
32 | Cc1ccc(C(CNCc2nccn2C)N2CCOCC2)s1 (stereo not drawn) | -1.76%
33 | Cc1ccoc1CNCc1nnc2n1CCCC2C(F)(F)F (stereo not drawn) | 13.9%
34 | O=C(NS(=O)(=O)c1ccccc1C(F)(F)F)c1cccc2c1OCCO2 | 5.56%
35 | Cc1nnc(NC(=O)c2cc(S(=O)(=O)N3CCSCC3)c[nH]2)s1 | -7.01%
36 | CC(C)c1nc(CC(=O)N(C)Cc2ccc3c(c2)OCO3)cs1 | -13.5%
37 | COc1ccc(CNC(=O)NCc2ccc(C)cc2)cn1 | -5.63%
38 | CSCC(=O)N(C)Cc1ccc(N(C)C)cc1 | 8.63%
39 | COc1cccc(CCNC(=O)CCS(=O)(=O)C2CCCC2)c1 | 2.2%
40 | CCn1c(=O)n(Cc2nc(C3CC3)no2)c2ccccc21 | -43.2%
41 | CCOc1cccc(CNC(C)c2ccc(-n3ccnc3)cc2)c1O (stereo not drawn) | -38.3%
42 | Cc1ccc(CNC(=O)Cn2c(=O)c3cccnc3n2C)cc1F | -2.83%
43 | CCC(Nc1nnnn1-c1ccccc1)C(=O)NCc1cccs1 (stereo not drawn) | -1.12%
44 | O=C1OCCN1CCCN1CCCC1c1ccc(O)cc1 (stereo not drawn) | -6.3%

Row | Compound | cytotoxicity at 10 µM
45 | Cc1cnn(CCNCc2nc(-c3ccsc3)oc2C)c1 | -3.55%
46 | Cc1nc(C)n(Cc2cccc(NC(=O)NC(C)(CO)C3CC3)c2)n1 (stereo not drawn) | 14.3%
47 | Cc1cnc(CN2CCN(c3ccnc(-c4ccccc4)n3)CC2)cn1 | 3.61%
48 | Cc1nnc(NC(=O)CN2CCCC(c3ccn[nH]3)C2)s1 (stereo not drawn) | -37.6%
49 | CCOc1ccc(C(C)NC(=O)N2CCC(C(N)=O)CC2)cc1OC (stereo not drawn) | -4.56%
50 | Clc1ccc(OCCN2CCN(CCn3cncn3)CC2)cc1 | -17.4%
51 | COc1ncccc1CN1C[C@@H]2CN(c3ncccn3)C[C@@H]2C1 | -5.11%
52 | CC(C)n1c2ccccc2c2c1cc(C(=O)N(C)C)n2C(=O)N(C)C | -95%
53 | CO[C@@H]1CC[C@H]2[C@H]1OCCN2C(=O)COc1ccc(C)cc1 | -99%
54 | CCC1=N[C@@]2(CC[C@@H]3CN(C(=O)NCC4CCCCC4)C[C@@H]32)C(=O)N1 | -70.2%
55 | CCN(CC)C(=O)[C@@H]1C[C@@H](NC(=O)c2cccc(N(C)C)c2)CN1C | 6.69%
56 | COCCN(Cc1ccccc1Cl)c1nc(CCN)nc2ccccc12 | 12.9%
57 | Cc1cc(C2CCCCN2C(=O)CN2C(=O)OC(C)(C)C2=O)no1 (stereo not drawn) | 3.35%
58 | NC(=O)c1csc(N2CCN(C3CCc4ccccc4C3)CC2)n1 (stereo not drawn) | 1.67%
59 | O=C(c1cc(=O)[nH]c(=O)[nH]1)N1CCCC(CO)(CC2CC2)C1 (stereo not drawn) | -3.02%
60 | Cc1cc(CC(C)Nc2nc(-c3cccnc3)nc3c2CNC3)[nH]n1 (stereo not drawn) | 3.28%
61 | Cc1cc(C(=O)N2C[C@H](CO)C[C@H](CN3CCOCC3)C2)cnc1C | 3.98%
62 | Nc1ncccc1CN1CCOCC1CC(=O)NCc1ccccn1 (stereo not drawn) | 9.66%
63 | Cc1nc(CN2CCCC(CCc3ccccc3C)C2)c[nH]1 (stereo not drawn) | -1.35%
64 | COCCc1noc(CN(C)c2nc(C)nc(C)c2C)n1 | 4.24%
65 | CC1(Cc2ccc3c(c2)OCO3)CCCN(S(=O)(=O)N2CCOCC2)C1 (stereo not drawn) | -5.39%
66 | CCNC(=O)[C@@H]1C[C@H](N)CN1Cc1ccc(-c2ccccc2C#N)o1 | -38.2%

Row | Compound | cytotoxicity at 10 µM
67 | CCCc1nnc(N2CCC3(CCC(=O)N(C)C3)CC2)o1 | 3.96%
68 | CNCc1cn(CC2CCN(Cc3cccs3)CC2)nn1 | -4.47%
69 | CC(C)C1CN(C(=O)c2cn3ccccc3n2)CCCN1CC1CC1 (stereo not drawn) | -13.6%
70 | Cc1cccc(CN2CCN(c3ncnc4[nH]cnc34)CC2CCO)n1 (stereo not drawn) | -3.09%
71 | COc1cnc(N2CCCN(Cc3ccc(F)cc3)CC2)nc1 | -5.41%
72 | Cc1cc(C(=O)N2C[C@H](C(C)C)[C@@H](N(C)C)C2)cs1 | -0.421%
73 | CCCc1cc(C(=O)N2CCC3(CCCN(CCO)C3=O)C2)cs1 (stereo not drawn) | -144%
74 | COc1ccc(CCN2C(=O)O[C@@H]3CN(C4CCSCC4)C[C@@H]32)cc1 | 1.6%
75 | Cc1cc2nc(C(C)C)cc(NC(C)c3nncn3C)n2n1 (stereo not drawn) | 2.83%
76 | Cc1nc(C(F)(F)F)nc(N2CCC3(CC2)CC(C(=O)O)N(C)C3)c1C (stereo not drawn) | -4.14%
77 | Cc1ocnc1C(=O)N1CCC2(CC1)c1nc[nH]c1CCN2CC(C)C | -11.4%
78 | CN1CC[C@H]2CN(C(=O)COCc3nc4cc(F)ccc4[nH]3)C[C@H]21 | 2.77%
79 | CC1(C)CN(C(=O)CC2CCC2)C[C@]1(C)O | -9.15%
80 | Cc1ccsc1CN1CCCC(CNC(=O)c2ccc(N)nc2)C1 (stereo not drawn) | -2.25%
81 | Cc1ccc(-c2cn[nH]c2C2CCCN(c3nccc(N)n3)C2)cc1 (stereo not drawn) | 15.6%
82 | Cc1cc(C)n(NC(=O)c2ccccc2F)c(=O)c1 | -13.2%
83 | CCN(CC)C1COc2c(cc(Br)c(C)c2C)C1=O (stereo not drawn) | 0.331%
84 | Cc1cccc(OCC(O)CN2CCC(Cn3cccn3)CC2)c1 (stereo not drawn) | -1.43%
85 | Cc1ccc(CN2CCCN(Cc3cscn3)CC2)cc1 | -8.47%
86 | N#Cc1ccc(OCC(=O)N2CCCC(n3cccn3)C2)cc1 (stereo not drawn) | -2.83%
87 | Cc1cnn(CC2CCCCN2C(=O)c2cccc3c2OCO3)c1 (stereo not drawn) | -4.89%
88 | O=C(CCc1ccc(F)cc1)NS(=O)(=O)c1ccc2c(c1)OCCCO2 | 4.4%

Row | Compound | cytotoxicity at 10 µM
89 | CN(Cc1ccsc1)C(=O)Nc1cccnc1N1CCCC1 | -4.37%
90 | CCc1ncc2c(n1)CN(Cc1nc(-c3ccccn3)no1)CC2 | -20.9%
91 | CN(Cc1ccc2c(c1)OCCO2)C(=O)NCCc1cnn(C)c1 | -9.12%
92 | Cn1cnc(S(=O)(=O)NCCCN2CCOCC2)c1Cl | -11.2%
93 | O=C(CN1CCC(N2CCNC2=O)CC1)NCC(F)(F)F | -3.35%
94 | O=S(=O)(CCCN1CCCC1Cn1cncn1)c1ccccc1 (stereo not drawn) | -7.64%
95 | c1ccc(C(OCCNC2CCc3ncnn3C2)c2ccccc2)cc1 (stereo not drawn) | -18.4%
96 | CCN(CC)C(=O)c1cc(C2CCCN2C)ccn1 (stereo not drawn) | -3.24%
97 | Cc1noc(C)c1CN1CC[C@H]2[C@H]1CCN2CC1CCOCC1 | 2%
98 | O=S(=O)(C1CC1)N1CC[C@@H](OCC2CC2)[C@@H]1Cc1ccncc1 | 10.9%
99 | CC(C)N1[C@H](Cn2cncn2)C[C@@H]2CN(Cc3ccsc3)CC[C@@H]21 | -117%
100 | COc1ncccc1CN1C[C@@H]2OCCN(CCN(C)C)[C@@H]2C1 | 11.8%
101 | Cn1ncc2c1C(COCC1CC1)N(C(=O)c1ccncn1)CC2 (stereo not drawn) | -132%
102 | COc1ccccc1CNC(Cc1cccs1)c1nc(C)cs1 (stereo not drawn) | -6.12%
103 | O=C(c1ccncc1)N1C[C@@H]2CCN(c3cccnc3)C[C@@H]2C1 | -71.5%
104 | CN1CCN(Cc2cccc(C#N)c2)Cc2cccnc21 | -83.2%
105 | Cc1noc(C)c1CN1CCN(CC2CC2)c2ncccc2C1 | 5.56%
106 | COc1ccc(CN2CCc3ncnc(C4CC4)c3CC2)cc1 | -148%
107 | CC1CCC(C(=O)N2CCC(n3cc(C4(O)CCCC4)nn3)CC2)CC1 (stereo not drawn) | 9.08%
108 | CC1=C(C#N)C(=O)NC(=O)/C1=C\c1c(C)[nH]n(-c2ccc(C)cc2)c1=O | 1.91%
